Test results published in paper PMC4495880 (Biochemical pharmacology, 2010).
Where two headings read alike, the source gives them in different places.

Legend:
[1] = Proteolysis bioassay: inactivation of BNP by human kidney membranes; format: in vitro ADME; details: 40 μg human kidney membranes, 45 min, 37°C; cGMP bioassay; mean, N = 8
Summary of the method: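 Rat BNP_1-32 incubated 45 min at 37°C with 40 μg crude human kidney membranes (diluted to 2 mg/ml in 50 mM Tris-HCl pH 7.5, 20% glycerol, 50 mM NaF). Stopped with 0.5 N perchloric acid, boiled 10 min, neutralised. Residual activity was read as cGMP (RIA) in serum-starved HEK293 cells expressing rat (1 min) or human (3 min) GC-A, with 1 mM IBMX. Remaining peptide was fitted to an untreated-peptide standard curve and expressed as % of peptide-only. Mean ± SEM, N = 8.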

[2] = Protease inhibitors blocking BNP inactivation by human kidney membranes; format: biochemical; details: for effect of inhibitor on inactivation of rat BNP1-32 by human kidney membranes: 45 min, N = 8; for effect on BNP inactivation: human membranes, data not shown
[3] = Protease inhibitors blocking BNP inactivation by rat kidney membranes; format: biochemical; details: 40 μg rat kidney membranes, 45 min; cGMP bioassay; N = 8
[4] = cited from earlier work
[5] = Proteolysis bioassay: inactivation of BNP by rat kidney membranes; format: in vitro ADME; details: 40 μg rat kidney membranes, 45 min, 37°C; cGMP bioassay; mean, N = 4
Summary of the method: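 Human BNP_1-32 exposed to 40 μg crude rat kidney membranes (Tris-HCl pH 7.5/glycerol/NaF buffer, 2 mg/ml) for 45 min at 37°C. Perchloric acid stop, 10 min boil, NaOH neutralisation. Aliquot in DMEM, 25 mM HEPES pH 7.4, 1 mM IBMX applied to HEK293 cells stably expressing GC-A (rat receptor 1 min, human 3 min). cGMP by radioimmunoassay; peptide left derived from standard curve, % of starting peptide-only value. Mean ± SEM, N = 4.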

[6] = tested on: recombinant human meprin A and NEP; format: in vitro ADME
[7] = 40 μg human kidney membranes, 37°C, cGMP bioassay

For “Rat B-type natriuretic peptide 1–32 (SQDSAFRIQERLRNSKMAHSSSCFGQKIDRIG; Brain natriuretic peptide 45; UniProt P13205 77-108, looked up, fragment) [rat BNP1-32]”, the bioactivity lost [1] was “More than 75%”.

In the case of `CC(=O)N[C@@H](CC(C)C)C(=O)N[C@@H](CC(C)C)C(=O)N[C@H](C=O)CCCNC(=N)N` [leupeptin], the “effect of inhibitor on inactivation of human BNP1-32 by human kidney membranes” value ([2]; 40 μg human kidney membranes, 20 min, 37°C, cGMP bioassay) is reported as “completely blocked activity losses”, the “effect of inhibitor on inactivation of rat BNP1-32 by human kidney membranes” value [2, 7] is reported as “blocked a portion of the activity loss” and the “effect of inhibitor on inactivation of rat BNP1-32 by rat kidney membranes” value [3] is reported as “had no effect”.

In the case of `O=S(=O)(F)Cc1ccccc1` [PMSF], the “effect on BNP inactivation” value [2] is reported as “neither had an effect”.

In the case of “CNP: natriuretic peptide, best substrate for NEP”, the half-life ([4]; in vivo) is listed as ~ 2 min.

For `CC(C)C[C@H](NP(=O)(O)O[C@@H]1O[C@@H](C)[C@H](O)[C@@H](O)[C@H]1O)C(=O)N[C@@H](Cc1c[nH]c2ccccc12)C(=O)O` [phosphoramidon], the “effect of inhibitor on inactivation of rat BNP1-32 by human kidney membranes” value [2, 7] was “blocked a portion of the activity loss”.

For “human B-type natriuretic peptide [human BNP1-32]”, the half-life [4] is given as ~ 20 min, the initial bioactivity lost [5] is given as 48% and the “additional loss of activity on longer incubation with purified enzymes” value [6] is given as “did not result in any additional loss”. The “additional loss of activity on sequential addition of the enzymes” value [6] was “did not result in any additional loss”.

For Atrial natriuretic peptide [ANP], the half-life [4] is given as ~ 2 min.

In the case of aprotinin, the “effect on BNP inactivation” value [2] is reported as “neither had an effect”.
